Test results reported in ChEMBL document CHEMBL5058577, “EUbOPEN Chemogenomics Library 2 (Multiplex)” (2022).

Tested on: Fibroblast
Assay: Multiplex assay against human fibroblast
Format: toxicity, cell-based
Method in brief: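 Cells stained live at seeding with Hoechst33342, BioTracker Green Microtubule Cytoskeleton Dye, MitoTracker Red and Annexin V Alexa Fluor 680 were imaged on a CQ1 microscope at 37°C and 5% CO2 after compound addition. Their classification by CellPathfinder machine-learning gating ran from Hoechst high-intensity objects versus normal cells, to healthy, pyknosed or fragmented nuclei among normal cells, to mitotic or apoptotic among pyknosed cells. Tubulin, mitochondrial-mass and membrane-permeability phenotypes are per cents of healthy-nucleus cells.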

[1] = 12 h, 1 µM, compound concentration 1 uM, replicate 1
[2] = 12 h, 1 µM, compound concentration 1 uM, replicate 2
[3] = 12 h, 10 µM, compound concentration 10 uM, replicate 1
[4] = 12 h, 10 µM, compound concentration 10 uM, replicate 2
[5] = 24 h, 1 µM, compound concentration 1 uM, replicate 1
[6] = 24 h, 1 µM, compound concentration 1 uM, replicate 2
[7] = 24 h, 10 µM, compound concentration 10 uM, replicate 1
[8] = 24 h, 10 µM, compound concentration 10 uM, replicate 2
[9] = 48 h, 1 µM, compound concentration 1 uM, replicate 1
[10] = 48 h, 1 µM, compound concentration 1 uM, replicate 2
[11] = 48 h, 10 µM, compound concentration 10 uM, replicate 1
[12] = 48 h, 10 µM, compound concentration 10 uM, replicate 2

OCCCNc1cc(-c2ccnc(Nc3cccc(Cl)c3)n2)ccn1
Population Apoptotic (%) [1]: 58%
Population Fragmented Nuclei (%) [1]: 15%
Population Healthy Nuclei (%) [1]: 66%
Population Hoechst High Intensity Objects (%) [1]: 4%
Population Membrane Permeable-Phenotype (%) [1]: 0%
Population Mitochondria Different-Phenotype (%) [1]: 9%
Population Mitotic Cells (%) [1]: 41%
Population Normal (%) [1]: 95%
Population Pyknosed Nuclei (%) [1]: 18%
Population Tubulin-Different-Phenotype (%) [1]: 52%
Total Cell Count [1]: 139
Population Apoptotic (%) [2]: 50%
Population Fragmented Nuclei (%) [2]: 21%
Population Healthy Nuclei (%) [2]: 53%
Population Hoechst High Intensity Objects (%) [2]: 6%
Population Membrane Permeable-Phenotype (%) [2]: 5%
Population Mitochondria Different-Phenotype (%) [2]: 13%
Population Mitotic Cells (%) [2]: 50%
Population Normal (%) [2]: 93%
Population Pyknosed Nuclei (%) [2]: 24%
Population Tubulin-Different-Phenotype (%) [2]: 47%
Total Cell Count [2]: 138
Population Apoptotic (%) [3]: 61%
Population Fragmented Nuclei (%) [3]: 38%
Population Healthy Nuclei (%) [3]: 44%
Population Hoechst High Intensity Objects (%) [3]: 10%
Population Membrane Permeable-Phenotype (%) [3]: 9%
Population Mitochondria Different-Phenotype (%) [3]: 25%
Population Mitotic Cells (%) [3]: 38%
Population Normal (%) [3]: 89%
Population Pyknosed Nuclei (%) [3]: 17%
Population Tubulin-Different-Phenotype (%) [3]: 88%
Total Cell Count [3]: 136
Population Apoptotic (%) [4]: 52%
Population Fragmented Nuclei (%) [4]: 65%
Population Healthy Nuclei (%) [4]: 24%
Population Hoechst High Intensity Objects (%) [4]: 6%
Population Membrane Permeable-Phenotype (%) [4]: 20%
Population Mitochondria Different-Phenotype (%) [4]: 11%
Population Mitotic Cells (%) [4]: 47%
Population Normal (%) [4]: 93%
Population Pyknosed Nuclei (%) [4]: 9%
Population Tubulin-Different-Phenotype (%) [4]: 84%
Total Cell Count [4]: 227
Population Apoptotic (%) [5]: 56%
Population Fragmented Nuclei (%) [5]: 16%
Population Healthy Nuclei (%) [5]: 65%
Population Hoechst High Intensity Objects (%) [5]: 2%
Population Membrane Permeable-Phenotype (%) [5]: 1%
Population Mitochondria Different-Phenotype (%) [5]: 20%
Population Mitotic Cells (%) [5]: 43%
Population Normal (%) [5]: 97%
Population Pyknosed Nuclei (%) [5]: 17%
Population Tubulin-Different-Phenotype (%) [5]: 60%
Total Cell Count [5]: 136
Population Apoptotic (%) [6]: 46%
Population Fragmented Nuclei (%) [6]: 29%
Population Healthy Nuclei (%) [6]: 48%
Population Hoechst High Intensity Objects (%) [6]: 3%
Population Membrane Permeable-Phenotype (%) [6]: 6%
Population Mitochondria Different-Phenotype (%) [6]: 10%
Population Mitotic Cells (%) [6]: 53%
Population Normal (%) [6]: 96%
Population Pyknosed Nuclei (%) [6]: 22%
Population Tubulin-Different-Phenotype (%) [6]: 55%
Total Cell Count [6]: 139
Population Apoptotic (%) [7]: 80%
Population Fragmented Nuclei (%) [7]: 36%
Population Healthy Nuclei (%) [7]: 42%
Population Hoechst High Intensity Objects (%) [7]: 11%
Population Membrane Permeable-Phenotype (%) [7]: 7%
Population Mitochondria Different-Phenotype (%) [7]: 46%
Population Mitotic Cells (%) [7]: 20%
Population Normal (%) [7]: 88%
Population Pyknosed Nuclei (%) [7]: 20%
Population Tubulin-Different-Phenotype (%) [7]: 86%
Total Cell Count [7]: 138
Population Fragmented Nuclei (%) [8]: 63%
Population Healthy Nuclei (%) [8]: 27%
Population Hoechst High Intensity Objects (%) [8]: 6%
Population Membrane Permeable-Phenotype (%) [8]: 12%
Population Mitochondria Different-Phenotype (%) [8]: 9%
Population Normal (%) [8]: 93%
Population Pyknosed Nuclei (%) [8]: 9%
Population Tubulin-Different-Phenotype (%) [8]: 80%
Total Cell Count [8]: 218
Population Apoptotic (%) [9]: 46%
Population Fragmented Nuclei (%) [9]: 27%
Population Healthy Nuclei (%) [9]: 47%
Population Hoechst High Intensity Objects (%) [9]: 8%
Population Membrane Permeable-Phenotype (%) [9]: 1%
Population Mitochondria Different-Phenotype (%) [9]: 20%
Population Mitotic Cells (%) [9]: 53%
Population Normal (%) [9]: 91%
Population Pyknosed Nuclei (%) [9]: 25%
Population Tubulin-Different-Phenotype (%) [9]: 66%
Total Cell Count [9]: 136
Population Apoptotic (%) [10]: 37%
Population Fragmented Nuclei (%) [10]: 36%
Population Healthy Nuclei (%) [10]: 30%
Population Hoechst High Intensity Objects (%) [10]: 7%
Population Membrane Permeable-Phenotype (%) [10]: 5%
Population Mitochondria Different-Phenotype (%) [10]: 24%
Population Mitotic Cells (%) [10]: 62%
Population Normal (%) [10]: 92%
Population Pyknosed Nuclei (%) [10]: 32%
Population Tubulin-Different-Phenotype (%) [10]: 45%
Total Cell Count [10]: 132
Population Apoptotic (%) [11]: 91%
Population Fragmented Nuclei (%) [11]: 39%
Population Healthy Nuclei (%) [11]: 39%
Population Hoechst High Intensity Objects (%) [11]: 14%
Population Membrane Permeable-Phenotype (%) [11]: 15%
Population Mitochondria Different-Phenotype (%) [11]: 42%
Population Mitotic Cells (%) [11]: 8%
Population Normal (%) [11]: 85%
Population Pyknosed Nuclei (%) [11]: 21%
Population Tubulin-Different-Phenotype (%) [11]: 77%
Total Cell Count [11]: 134
Population Apoptotic (%) [12]: 85%
Population Fragmented Nuclei (%) [12]: 58%
Population Healthy Nuclei (%) [12]: 30%
Population Hoechst High Intensity Objects (%) [12]: 6%
Population Membrane Permeable-Phenotype (%) [12]: 20%
Population Mitochondria Different-Phenotype (%) [12]: 20%
Population Mitotic Cells (%) [12]: 14%
Population Normal (%) [12]: 93%
Population Pyknosed Nuclei (%) [12]: 11%
Population Tubulin-Different-Phenotype (%) [12]: 64%
Total Cell Count [12]: 192
